The record followed here is ChEMBL document CHEMBL3576820, “Discovery of benzimidazole oxazolidinediones as novel and selective nonsteroidal mineralocorticoid receptor antagonists” (ACS Med Chem Lett, 2015).

The source made the active and inactive calls. The calls are words filed in the database; no cut-off is given here.

Test system in the first data set: not listed separately
Description: Fraction unbound in 10% human plasma. The data set is classed as ADME, cell-free. The note with it: 10% plasma. An outline of the steps:
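Free fraction measured in the presence of 10% plasma (human or rat), taken as correlating with the free fraction in whole plasma.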
`C[C@H](c1ccc(F)cc1)N1C(=O)O[C@](Cc2ccccc2)(c2nc3c(NS(C)(=O)=O)cccc3[nH]2)C1=O`: the fraction unbound was 0.058.
On the same count and under the same terms, under `C[C@H](c1ccc(F)cc1)N1C(=O)O[C@](Cc2ccccc2)(c2nc3cc(Cl)ccc3[nH]2)C1=O` stands 0.002; under `C[C@H](c1ccc(F)cc1)N1C(=O)O[C@](Cc2ccccc2)(c2nc3cc(NS(C)(=O)=O)ccc3[nH]2)C1=O`, 0.034; under `C[C@H](c1ccc(F)cc1)N1C(=O)O[C@](Cc2ccccc2)(c2nc3cc(C(F)(F)F)ccc3[nH]2)C1=O`, 0.002.

Test system in another data set: not listed separately
Description: Volume of distribution at steady state in Wistar han rat at 2 mg/kg, po and 1 mg/kg, iv. The data set is classed as ADME, organism-based. The note with it: in vivo, read-out: Vdss. In outline:
(§1)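 Wistar Han rats. IV dose 1 mg/kg in DMSO/PEG200/water (10:60:30), n=2. Oral dose 2 mg/kg in imwitor/tween (1:1) by gavage, n=3. Values are averages. Derived: F%, plasma clearance, Vdss, terminal half-life and oral AUC normalized to dose.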
With `C[C@H](c1ccc(F)cc1)N1C(=O)O[C@](Cc2ccccc2)(c2nc3c(NS(C)(=O)=O)cccc3[nH]2)C1=O`, the Vd was 3.2 L/kg.
For the molecule `C[C@H](c1ccc(F)cc1)N1C(=O)O[C@](Cc2ccccc2)(c2nc3cc(Cl)ccc3[nH]2)C1=O`, the Vd came out at 4.6 L/kg.
Consider `C[C@H](c1ccc(F)cc1)N1C(=O)O[C@](Cc2ccccc2)(c2nc3cc(NS(C)(=O)=O)ccc3[nH]2)C1=O`, for which the Vd stood at 1.8 L/kg.
The same measure, in the same setting: with `C[C@H](c1ccc(F)cc1)N1C(=O)O[C@](Cc2ccccc2)(c2nc3cc(C(F)(F)F)ccc3[nH]2)C1=O` the figure was 3.4 L/kg.

The target in the next data set is T1, Progesterone receptor (Homo sapiens) (UniProt P06401).
T1 sequence (whole entry): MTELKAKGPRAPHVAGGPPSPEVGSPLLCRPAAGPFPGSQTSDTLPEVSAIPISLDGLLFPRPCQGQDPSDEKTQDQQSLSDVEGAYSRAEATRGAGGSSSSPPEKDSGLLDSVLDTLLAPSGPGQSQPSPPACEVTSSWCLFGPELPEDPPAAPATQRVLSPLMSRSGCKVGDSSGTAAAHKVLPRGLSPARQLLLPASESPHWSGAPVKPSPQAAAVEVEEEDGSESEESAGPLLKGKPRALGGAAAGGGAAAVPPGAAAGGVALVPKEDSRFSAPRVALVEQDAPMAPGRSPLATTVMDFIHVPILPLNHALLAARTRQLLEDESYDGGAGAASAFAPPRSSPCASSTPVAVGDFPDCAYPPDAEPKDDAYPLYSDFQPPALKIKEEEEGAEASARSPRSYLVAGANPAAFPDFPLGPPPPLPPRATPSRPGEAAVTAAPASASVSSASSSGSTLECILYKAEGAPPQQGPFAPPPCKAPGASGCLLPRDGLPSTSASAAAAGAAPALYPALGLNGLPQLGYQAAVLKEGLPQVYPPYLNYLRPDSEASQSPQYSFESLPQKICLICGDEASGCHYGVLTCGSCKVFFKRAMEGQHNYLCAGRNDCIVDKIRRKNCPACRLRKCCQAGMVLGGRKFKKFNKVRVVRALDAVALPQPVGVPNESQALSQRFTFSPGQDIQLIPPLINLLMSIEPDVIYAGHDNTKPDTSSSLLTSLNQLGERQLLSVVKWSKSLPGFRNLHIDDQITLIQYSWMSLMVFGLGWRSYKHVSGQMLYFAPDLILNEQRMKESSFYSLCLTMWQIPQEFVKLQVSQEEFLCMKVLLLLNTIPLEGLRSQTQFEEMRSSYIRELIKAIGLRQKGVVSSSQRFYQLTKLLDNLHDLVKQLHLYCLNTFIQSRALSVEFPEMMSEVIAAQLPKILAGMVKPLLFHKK
Put plainly: Agonist activity at human progesterone receptor beta by cell-based assay.
Conditions: not given
For `C[C@H](c1ccc(F)cc1)N1C(=O)O[C@](Cc2ccccc2)(c2nc3c(NS(C)(=O)=O)cccc3[nH]2)C1=O`, the result was inactive.
As to `C[C@H](c1ccc(F)cc1)N1C(=O)O[C@](Cc2ccccc2)(c2nc3cc(Cl)ccc3[nH]2)C1=O`, the result was inactive.
On the same count and under the same terms, under `C[C@H](c1ccc(F)cc1)N1C(=O)O[C@](Cc2ccccc2)(c2nc3cc(NS(C)(=O)=O)ccc3[nH]2)C1=O` stands “inactive”; under `C[C@H](c1ccc(F)cc1)N1C(=O)O[C@](Cc2ccccc2)(c2nc3cc(C(F)(F)F)ccc3[nH]2)C1=O`, “inactive”.

The target in a further data set is Estrogen receptor beta (Homo sapiens, UniProt Q92731). Put plainly: Antagonist activity at human estrogen receptor beta assessed as inhibition of agonist-induced protein interaction with steroid receptor co-activator peptide by cell-based reporter gene assay.
Chain of Estrogen receptor beta (Q92731 whole entry): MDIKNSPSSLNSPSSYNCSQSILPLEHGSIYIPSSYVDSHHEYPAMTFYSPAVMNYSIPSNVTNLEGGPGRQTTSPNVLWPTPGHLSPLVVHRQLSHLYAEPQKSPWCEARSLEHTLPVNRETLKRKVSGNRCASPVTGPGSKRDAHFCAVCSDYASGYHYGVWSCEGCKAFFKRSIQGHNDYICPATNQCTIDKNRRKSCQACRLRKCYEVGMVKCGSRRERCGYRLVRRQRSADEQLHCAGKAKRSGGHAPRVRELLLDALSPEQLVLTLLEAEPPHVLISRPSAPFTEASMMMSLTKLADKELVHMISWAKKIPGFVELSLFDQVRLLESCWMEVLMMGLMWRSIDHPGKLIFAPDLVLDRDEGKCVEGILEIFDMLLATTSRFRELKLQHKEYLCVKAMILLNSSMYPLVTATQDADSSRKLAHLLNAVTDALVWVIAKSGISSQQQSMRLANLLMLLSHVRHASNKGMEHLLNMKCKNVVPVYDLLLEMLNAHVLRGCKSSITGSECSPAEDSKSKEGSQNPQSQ
Conditions: not given
Turning to `C[C@H](c1ccc(F)cc1)N1C(=O)O[C@](Cc2ccccc2)(c2nc3c(NS(C)(=O)=O)cccc3[nH]2)C1=O`, the IC50 was 7.3 µM.
On the same count and under the same terms, under `C[C@H](c1ccc(F)cc1)N1C(=O)O[C@](Cc2ccccc2)(c2nc3cc(Cl)ccc3[nH]2)C1=O` stands 2.4 µM; under `C[C@H](c1ccc(F)cc1)N1C(=O)O[C@](Cc2ccccc2)(c2nc3cc(NS(C)(=O)=O)ccc3[nH]2)C1=O`, 12 µM.
Still for that read-out and setting: under `C[C@H](c1ccc(F)cc1)N1C(=O)O[C@](Cc2ccccc2)(c2nc3cc(C(F)(F)F)ccc3[nH]2)C1=O` stands 2.7 µM.

Another data set concerns the target T2, Estrogen receptor (Homo sapiens) (UniProt P03372).
T2 sequence (whole entry): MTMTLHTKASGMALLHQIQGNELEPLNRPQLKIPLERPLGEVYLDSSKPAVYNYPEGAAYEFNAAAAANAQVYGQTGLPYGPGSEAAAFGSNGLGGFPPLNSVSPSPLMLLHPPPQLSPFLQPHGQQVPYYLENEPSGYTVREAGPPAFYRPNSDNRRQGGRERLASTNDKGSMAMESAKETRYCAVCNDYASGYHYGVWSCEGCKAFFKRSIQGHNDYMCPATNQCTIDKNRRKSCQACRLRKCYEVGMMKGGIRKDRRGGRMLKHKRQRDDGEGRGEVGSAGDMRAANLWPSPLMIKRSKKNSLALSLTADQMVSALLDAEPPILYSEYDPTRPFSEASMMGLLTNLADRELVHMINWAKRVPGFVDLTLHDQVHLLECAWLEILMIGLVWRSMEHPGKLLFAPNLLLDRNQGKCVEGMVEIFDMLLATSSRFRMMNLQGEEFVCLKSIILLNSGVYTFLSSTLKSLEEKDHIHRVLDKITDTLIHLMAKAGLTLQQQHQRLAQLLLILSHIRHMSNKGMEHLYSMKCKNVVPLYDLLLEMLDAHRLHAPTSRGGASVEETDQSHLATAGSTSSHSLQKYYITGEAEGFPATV
Put plainly: Agonist activity at human estrogen receptor alpha by cell-based assay.
Conditions: not given
In the case of `C[C@H](c1ccc(F)cc1)N1C(=O)O[C@](Cc2ccccc2)(c2nc3c(NS(C)(=O)=O)cccc3[nH]2)C1=O`, the outcome was inactive.
With `C[C@H](c1ccc(F)cc1)N1C(=O)O[C@](Cc2ccccc2)(c2nc3cc(Cl)ccc3[nH]2)C1=O`, the outcome was inactive.
`C[C@H](c1ccc(F)cc1)N1C(=O)O[C@](Cc2ccccc2)(c2nc3cc(NS(C)(=O)=O)ccc3[nH]2)C1=O`: the result was inactive.
For `C[C@H](c1ccc(F)cc1)N1C(=O)O[C@](Cc2ccccc2)(c2nc3cc(C(F)(F)F)ccc3[nH]2)C1=O`, the result was inactive.

Test system in the next data set: not listed separately
Put plainly: Terminal half life in Wistar han rat at 2 mg/kg, po and 1 mg/kg, iv. Conditions: in vivo, read-out: beta t1/2 (converted). The format is ADME, organism-based. An outline of the steps:
as §1
As for `C[C@H](c1ccc(F)cc1)N1C(=O)O[C@](Cc2ccccc2)(c2nc3c(NS(C)(=O)=O)cccc3[nH]2)C1=O`, the half-life is 1.2 h.
On the same count and under the same terms, under `C[C@H](c1ccc(F)cc1)N1C(=O)O[C@](Cc2ccccc2)(c2nc3cc(Cl)ccc3[nH]2)C1=O` stands 1.5 h; under `C[C@H](c1ccc(F)cc1)N1C(=O)O[C@](Cc2ccccc2)(c2nc3cc(NS(C)(=O)=O)ccc3[nH]2)C1=O`, 1.6 h.
On to `C[C@H](c1ccc(F)cc1)N1C(=O)O[C@](Cc2ccccc2)(c2nc3cc(C(F)(F)F)ccc3[nH]2)C1=O`, for which the half-life is 1.7 h.

Test system in a further data set: not listed separately
Description: Plasma clearance in Wistar han rat at 2 mg/kg, po and 1 mg/kg, iv. The format is ADME, organism-based.
Conditions: not given
An outline of the steps: as §1
The molecule `C[C@H](c1ccc(F)cc1)N1C(=O)O[C@](Cc2ccccc2)(c2nc3c(NS(C)(=O)=O)cccc3[nH]2)C1=O` yielded a clearance of 55 mL/min/kg.
On the same count and under the same terms, under `C[C@H](c1ccc(F)cc1)N1C(=O)O[C@](Cc2ccccc2)(c2nc3cc(Cl)ccc3[nH]2)C1=O` stands 47 mL/min/kg.
Still for that read-out and setting: under `C[C@H](c1ccc(F)cc1)N1C(=O)O[C@](Cc2ccccc2)(c2nc3cc(NS(C)(=O)=O)ccc3[nH]2)C1=O` stands 32 mL/min/kg; under `C[C@H](c1ccc(F)cc1)N1C(=O)O[C@](Cc2ccccc2)(c2nc3cc(C(F)(F)F)ccc3[nH]2)C1=O`, 33 mL/min/kg.

The target in a further data set is T3, Mineralocorticoid receptor (Homo sapiens) (UniProt P08235).
T3 sequence (whole entry): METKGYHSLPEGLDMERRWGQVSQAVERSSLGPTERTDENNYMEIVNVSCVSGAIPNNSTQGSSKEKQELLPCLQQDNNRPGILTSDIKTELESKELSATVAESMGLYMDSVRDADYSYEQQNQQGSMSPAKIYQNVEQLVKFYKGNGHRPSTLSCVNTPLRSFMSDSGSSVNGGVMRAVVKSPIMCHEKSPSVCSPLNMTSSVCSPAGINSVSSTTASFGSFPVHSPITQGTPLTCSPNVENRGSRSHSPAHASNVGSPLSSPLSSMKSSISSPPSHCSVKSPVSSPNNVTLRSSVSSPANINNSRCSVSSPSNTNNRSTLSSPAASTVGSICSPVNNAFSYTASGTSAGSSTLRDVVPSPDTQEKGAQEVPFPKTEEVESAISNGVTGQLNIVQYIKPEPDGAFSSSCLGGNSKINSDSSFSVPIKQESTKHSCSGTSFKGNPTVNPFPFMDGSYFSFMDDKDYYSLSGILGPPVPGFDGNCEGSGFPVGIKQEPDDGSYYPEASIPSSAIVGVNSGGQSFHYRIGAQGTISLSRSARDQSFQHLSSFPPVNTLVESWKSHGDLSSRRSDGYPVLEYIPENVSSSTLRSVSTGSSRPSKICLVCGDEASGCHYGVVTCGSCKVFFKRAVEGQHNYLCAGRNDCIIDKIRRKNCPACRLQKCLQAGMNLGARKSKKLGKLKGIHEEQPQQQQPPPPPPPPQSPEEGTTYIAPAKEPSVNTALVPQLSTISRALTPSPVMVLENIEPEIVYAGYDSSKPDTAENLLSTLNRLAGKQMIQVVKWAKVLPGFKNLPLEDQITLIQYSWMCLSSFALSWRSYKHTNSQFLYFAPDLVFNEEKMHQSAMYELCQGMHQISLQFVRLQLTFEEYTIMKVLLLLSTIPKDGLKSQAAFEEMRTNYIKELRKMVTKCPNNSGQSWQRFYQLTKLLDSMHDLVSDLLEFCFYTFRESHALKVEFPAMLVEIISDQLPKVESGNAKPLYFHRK
Put plainly: Agonist activity at human mineralocorticoid receptor by cell-based assay.
Conditions: not given
`C[C@H](c1ccc(F)cc1)N1C(=O)O[C@](Cc2ccccc2)(c2nc3c(NS(C)(=O)=O)cccc3[nH]2)C1=O`: the outcome was inactive.
Same read-out and setting: under `C[C@H](c1ccc(F)cc1)N1C(=O)O[C@](Cc2ccccc2)(c2nc3cc(Cl)ccc3[nH]2)C1=O` stands “inactive”; under `C[C@H](c1ccc(F)cc1)N1C(=O)O[C@](Cc2ccccc2)(c2nc3cc(NS(C)(=O)=O)ccc3[nH]2)C1=O`, “inactive”.
`C[C@H](c1ccc(F)cc1)N1C(=O)O[C@](Cc2ccccc2)(c2nc3cc(C(F)(F)F)ccc3[nH]2)C1=O`: the result was inactive.

Another data set addresses T4, Progesterone receptor (Homo sapiens, UniProt P06401).
T4 sequence (P06401 whole entry): T1 sequence (whole entry)
Put plainly: Antagonist activity at human progesterone receptor beta expressed in human U2OS cells assessed as inhibition of D(-)-norgestrel-induced protein interaction with steroid receptor co-activator peptide after overnight incubation by beta-galactosidase reporter gene assay. The format is cell-based.
Conditions: not given
Consider `C[C@H](c1ccc(F)cc1)N1C(=O)O[C@](Cc2ccccc2)(c2nc3c(NS(C)(=O)=O)cccc3[nH]2)C1=O`, for which the IC50 came out at 8.2 µM.
Regarding `C[C@H](c1ccc(F)cc1)N1C(=O)O[C@](Cc2ccccc2)(c2nc3cc(Cl)ccc3[nH]2)C1=O`, the IC50 turned out to be 2.4 µM.
Consider `C[C@H](c1ccc(F)cc1)N1C(=O)O[C@](Cc2ccccc2)(c2nc3cc(NS(C)(=O)=O)ccc3[nH]2)C1=O`, for which the IC50 worked out at 4.9 µM.
As to `C[C@H](c1ccc(F)cc1)N1C(=O)O[C@](Cc2ccccc2)(c2nc3cc(C(F)(F)F)ccc3[nH]2)C1=O`, the half-inhibitory concentration (IC50) is 3.2 µM.
